Activity calls are given as the source filed them. No cut-off for these calls is given here.
What was measured:
[1] = system: NCI-H460; assay: Antiproliferative activity against human NCI-H460 cells after 72 hrs; format: functional, cell-based; conditions: NCI-H460, 72 h
[2] = system: A-431; assay: Antiproliferative activity against human A431 cells after 72 hrs; format: functional, cell-based; conditions: A-431, 72 h
[3] = Antiproliferative activity against human JR8 cells after 72 hrs; format: functional, cell-based; conditions: JR8, 72 h
[4] = system: IGROV-1; assay: Antiproliferative activity against human IGROV1 cells after 72 hrs; format: functional, cell-based; conditions: IGROV-1, 72 h
[5] = Inhibition of yeast full-length recombinant HSP90 ATPase activity expressed in Escherichia coli strain BL21(DE3) assessed as inorganic phosphate release after 3 hrs; set-up: species or system Saccharomyces cerevisiae
[6] = Binding affinity to HSP90 after 4 hrs by fluorescence polarization assay
[7] = molecular target: T1, Heat shock protein HSP90 (Homo sapiens, UniProt P07900+P08238); assay: Inhibition of HSP90 in human A431 cells assessed as down-regulation of EGFR protein at IC80 concentration after 24 hrs by immunoblotting; format: cell-based; conditions: A-431
Outline: (§1)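 Cells seeded at 100,000 cells/mL, treated 24 h later for 24 h at the equitoxic IC80 concentration given per compound and cell line. Whole-cell extracts (40 µg) run on SDS-PAGE and immunoblotted. Actin was the loading control, and tubulin the loading control for EGFR.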

[8] = molecular target: T1, Heat shock protein HSP90; assay: Inhibition of HSP90 in human JR8 cells assessed as down-regulation of Raf-1 protein at IC80 concentration after 24 hrs by immunoblotting; format: cell-based; outline: as §1
[9] = molecular target: T1, Heat shock protein HSP90; assay: Inhibition of HSP90 in human JR8 cells assessed as down-regulation of survivin protein at IC80 concentration after 24 hrs by immunoblotting; format: cell-based; outline: as §1
[10] = molecular target: T1, Heat shock protein HSP90; assay: Inhibition of HSP90 in human JR8 cells assessed as down-regulation of Cdk4 protein at IC80 concentration after 24 hrs by immunoblotting; format: cell-based; outline: as §1
[11] = molecular target: T1, Heat shock protein HSP90; assay: Inhibition of HSP90 in human JR8 cells assessed as down-regulation of Akt protein at IC80 concentration after 24 hrs by immunoblotting; format: cell-based; outline: as §1
[12] = molecular target: T1, Heat shock protein HSP90; assay: Inhibition of HSP90 in human JR8 cells assessed as down-regulation of EGFR protein at IC80 concentration after 24 hrs by immunoblotting; format: cell-based; outline: as §1
[13] = molecular target: T1, Heat shock protein HSP90; assay: Inhibition of HSP90 in human IGROV1 cells assessed as down-regulation of Raf-1 protein at IC80 concentration after 24 hrs by immunoblotting; format: cell-based; conditions: IGROV-1; outline: as §1
[14] = molecular target: T1, Heat shock protein HSP90; assay: Inhibition of HSP90 in human IGROV1 cells assessed as down-regulation of Akt protein at IC80 concentration after 24 hrs by immunoblotting; format: cell-based; conditions: IGROV-1; outline: as §1
[15] = molecular target: T1, Heat shock protein HSP90; assay: Inhibition of HSP90 in human A431 cells assessed as reduction of Raf-1/Hsp90 precipitation at IC80 concentration after 4 hrs by co-immunoprecipitation analysis; format: cell-based; conditions: A-431
[16] = Antiproliferative activity against human STO cells after 72 hrs; format: functional, cell-based
Outline: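 Cells seeded 24 h before, then exposed to compound for 72 h (about three doublings in controls), in medium with 10% heat-inactivated FBS at 37 °C. Compound dissolved fresh in DMSO and diluted in medium. Adherent cells trypsinized and counted electronically. IC50 is the concentration giving 50% growth inhibition, read from dose–response curves.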

[17] = molecular target: T1, Heat shock protein HSP90; assay: Inhibition of HSP90 in human A431 cells assessed as down-regulation of Akt protein after 24 hrs by immunoblotting; format: cell-based; conditions: a-431; outline: as §1
[18] = molecular target: T1, Heat shock protein HSP90; assay: Inhibition of HSP90 in human A431 cells assessed as down-regulation of EGFR protein after 24 hrs by immunoblotting; format: cell-based; conditions: a-431; outline: as §1
[19] = molecular target: T1, Heat shock protein HSP90; assay: Inhibition of HSP90 in human A431 cells assessed as down-regulation of Cdk4 protein after 24 hrs by immunoblotting; format: cell-based; conditions: a-431; outline: as §1
[20] = molecular target: T1, Heat shock protein HSP90; assay: Inhibition of HSP90 in human A431 cells assessed as down-regulation of survivin protein after 24 hrs by immunoblotting; format: cell-based; conditions: a-431; outline: as §1
[21] = molecular target: T1, Heat shock protein HSP90; assay: Inhibition of HSP90 in human A431 cells assessed as down-regulation of Raf-1 protein at IC80 concentration after 24 hrs by immunoblotting; format: cell-based; conditions: A-431; outline: as §1
[22] = molecular target: T1, Heat shock protein HSP90; assay: Inhibition of HSP90 in human A431 cells assessed as down-regulation of survivin protein at IC80 concentration after 24 hrs by immunoblotting; format: cell-based; conditions: A-431; outline: as §1
[23] = molecular target: T1, Heat shock protein HSP90; assay: Inhibition of HSP90 in human A431 cells assessed as down-regulation of Cdk4 protein at IC80 concentration after 24 hrs by immunoblotting; format: cell-based; conditions: A-431; outline: as §1
[24] = molecular target: T1, Heat shock protein HSP90; assay: Inhibition of HSP90 in human A431 cells assessed as down-regulation of Akt protein at IC80 concentration after 24 hrs by immunoblotting; format: cell-based; conditions: A-431; outline: as §1
[25] = molecular target: T1, Heat shock protein HSP90; assay: Inhibition of HSP90 in human IGROV1 cells assessed as down-regulation of survivin protein at IC80 concentration after 24 hrs by immunoblotting; format: cell-based; conditions: IGROV-1; outline: as §1
[26] = molecular target: T1, Heat shock protein HSP90; assay: Inhibition of HSP90 in human IGROV1 cells assessed as down-regulation of Cdk4 protein at IC80 concentration after 24 hrs by immunoblotting; format: cell-based; conditions: IGROV-1; outline: as §1
[27] = molecular target: T1, Heat shock protein HSP90; assay: Inhibition of HSP90 in human A431 cells expressing p53 mutant assessed as down-regulation of p53 protein at IC80 concentration after 24 hrs by immunoblotting; format: cell-based; conditions: A-431; outline: as §1
[28] = molecular target: T1, Heat shock protein HSP90; assay: Inhibition of HSP90 in human A431 cells assessed as up-regulation of HSP70 protein at IC80 concentration after 24 hrs by immunoblotting; format: cell-based; conditions: A-431; outline: as §1
[29] = molecular target: T1, Heat shock protein HSP90; assay: Inhibition of HSP90 in human A431 cells assessed as reduction of Hsp70/Hsp90 precipitation at IC80 concentration after 4 hrs by co-immunoprecipitation analysis; format: cell-based; conditions: A-431
[30] = system: IGROV-1; assay: Induction of apoptosis in human IGROV1 cells assessed as PARP1 cleavage at 11 uM after 48 hrs by Western blotting; format: functional, cell-based
Outline: (§2)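 IGROV-1 cells treated with 11 µM compound for 24 or 48 h. Cells rinsed with ice-cold PBS containing 0.1 mM orthovanadate and lysed in hot sample buffer. 40 µg of total extract run on SDS-PAGE and blotted onto nitrocellulose. Probed for cleaved caspase-3 and PARP-1.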

[31] = system: IGROV-1; assay: Induction of apoptosis in human IGROV1 cells assessed as activation of caspase 3 at 11 uM after 48 hrs by Western blotting; format: functional, cell-based; outline: as §2
[32] = system: IGROV-1; assay: Antitumor activity against human IGROV1 cells xenografted in athymic Swiss nude mouse assessed as increase of mouse survival at 25 mg/kg, ip administered qd for 4 days/week for 2 weeks; format: functional, organism-based; set-up: dose 25 mg/kg
Outline: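 Female athymic Swiss nude mice, 8–10 weeks old. IGROV-1 ovarian carcinoma was serially passaged ip as ascites, and 2.5 × 10^6 cells in 0.2 mL saline were injected ip. Dosing ip at 25 mg/kg daily, 4 days/week for 2 weeks, began the day after implant. End point was median survival time, reported as T/C% (treated/control MST × 100).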

[33] = Binding affinity to HSP90 by surface plasmon resonance analysis
[34] = molecular target: T1, Heat shock protein HSP90; assay: Inhibition of HSP90 in human A431 cells assessed as reduction of Raf-1/Hsp90 precipitation at 11 uM after 4 hrs by co-immunoprecipitation analysis; conditions: A-431
[35] = molecular target: T1, Heat shock protein HSP90; assay: Inhibition of HSP90 in human A431 cells assessed as reduction of Hsp70/Hsp90 precipitation at 11 uM after 4 hrs by co-immunoprecipitation analysis; conditions: A-431

SMILES: CCC(C)/C=C/C=C/C=C/C(=O)/C=C(\O)C1=C2C=C(CC(O)CO)/C(=C/NCc3ccccc3)C(=O)[C@]2(C)OC1=O (some centres undefined)
- IC50 [1]: 4.3 µM
- IC50 [2]: 0.3 µM
- IC80 [2]: 2.7 µM
- IC50 [3]: 4.8 µM
- IC80 [3]: 10.7 µM
- IC50 [4]: 0.2 µM
- IC80 [4]: 2.3 µM
- IC50 [5]: 5.75 µM
- IC50 [6]: 27.7 µM
- inhibition [7]: Active
- Raf-1 protein down-regulation [8]: Active
- inhibition [9]: Active
- inhibition [10]: Active
- inhibition [11]: Active
- inhibition [12]: Active
- inhibition [13]: Active
- inhibition [14]: Active
- inhibition [15]: Active
- IC50 [16]: 3.57 µM
- IC80 [16]: 11.6 µM
- EC50 [17]: 8.93 µM
- EC50 [18]: 3.57 µM
- EC50 [19]: 4.93 µM
- EC50 [20]: 2.32 µM

SMILES: CCC(C)/C=C/C=C/C=C/C(=O)/C=C(\O)C1=C2C=C3CC(CO)OC=C3C(=O)[C@]2(C)OC1=O (some centres undefined) [BULGARIALACTONE B]
- IC50 [1]: 50 µM
- IC50 [2]: 5.53 µM
- IC80 [2]: 11 µM
- IC50 [3]: 6.42 µM
- IC50 [4]: 4.65 µM
- IC50 [5]: 9.87 µM
- IC50 [6]: 61.7 µM
- inhibition [21]: Active
- inhibition [22]: Active
- inhibition [23]: Active
- inhibition [24]: Active
- inhibition [7]: Active
- Raf-1 protein down-regulation [8]: Active
- inhibition [9]: Active
- inhibition [10]: Active
- inhibition [11]: Active
- inhibition [12]: Active
- inhibition [13]: Active
- inhibition [25]: Active
- inhibition [26]: Active
- inhibition [14]: Active
- inhibition [27]: Active
- inhibition [28]: inactive
- inhibition [15]: Active
- inhibition [29]: Active
- inhibition [30]: Active
- inhibition [31]: Active
- Activity [32]: Active
- EC50 [17]: 16.8 µM
- EC50 [18]: 11 µM
- EC50 [19]: 8.49 µM
- EC50 [20]: 11 µM
- Kd [33]: 0.0013 µM
- inhibition [34]: Active
- inhibition [35]: Active

Source: ChEMBL document CHEMBL1212874, “Natural and semisynthetic azaphilones as a new scaffold for Hsp90 inhibitors” (Bioorg Med Chem, 2010)
